# Measured values from ChEMBL document CHEMBL4339237, “Bulbiferates A and B: Antibacterial Acetamidohydroxybenzoates from a Marine Proteobacterium, Microbulbifer sp” (2019).
# Calls of active or inactive are those of the source. No cut-off for these calls is given here.
# Experiments:
# Staphylococcus aureus [1] = experiment: Antibacterial activity against methicillin-resistant Staphylococcus aureus ATCC 33591 by agar diffusion assay; type: functional, organism-based
# Escherichia coli [2] = experiment: Antibacterial activity against Escherichia coli ATCC 25922 incubated for 18 hrs by dilution antimicrobial susceptibility test; type: functional; conditions: ATCC 25922, 18 h
# How it was run: (§1)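 Broth dilution susceptibility method for aerobic bacteria in 96-well plates. Compounds dissolved in DMSO and serially diluted to 10 concentrations (0.5–256 μg/mL). Geneticin served as positive control for E. coli and vancomycin for MSSA. Tested in duplicate, with eight untreated media controls per plate. Incubated 18 h at 33 °C. MIC taken as lowest concentration preventing visible growth.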
# Staphylococcus aureus [3] = experiment: Antibacterial activity against methicillin-sensitive Staphylococcus aureus ATCC 25913 by agar diffusion assay; type: functional
# Escherichia coli [4] = experiment: Antibacterial activity against Escherichia coli ATCC 25922 by agar diffusion assay; type: functional
# Staphylococcus aureus [5] = experiment: Antibacterial activity against methicillin-sensitive Staphylococcus aureus ATCC 25913 incubated for 18 hrs by dilution antimicrobial susceptibility test; type: functional; conditions: ATCC 25913, 18 h; how it was run: as §1
SMILES,MIC (Staphylococcus aureus [5]),Activity (Staphylococcus aureus [1]),MIC (Escherichia coli [2]),diameter of the inhibition zone (DIZ) (Staphylococcus aureus [3]),diameter of the inhibition zone (DIZ) (Escherichia coli [4])
CCCCCCCCCCCOC(=O)c1ccc(O)c(NC(C)=O)c1,> 200 µg/mL,inactive,> 200 µg/mL,5 mm,5 mm
CN[C@@H]1[C@@H](O)[C@@H](O[C@@H]2[C@@H](O)[C@H](O[C@H]3O[C@H]([C@H](C)O)[C@@H](O)[C@H](O)[C@H]3N)[C@@H](N)C[C@H]2N)OC[C@]1(C)O,–,–,0.25 µg/mL,–,–
COC(=O)c1ccc(O)c(NC(C)=O)c1,> 200 µg/mL,–,> 200 µg/mL,7 mm,inactive
CCCCCCCCCCOC(=O)c1ccc(O)c(NC(C)=O)c1,> 200 µg/mL,inactive,> 200 µg/mL,10 mm,6 mm

# Now from value to compound, other results behind:
MIC (Staphylococcus aureus [5]),SMILES,Activity (Staphylococcus aureus [1]),MIC (Escherichia coli [2]),diameter of the inhibition zone (DIZ) (Staphylococcus aureus [3]),diameter of the inhibition zone (DIZ) (Escherichia coli [4])
> 200 µg/mL,CCCCCCCCOC(=O)c1ccc(O)c(NC(C)=O)c1,–,> 200 µg/mL,5 mm,inactive
> 200 µg/mL,CCCCCCCCCCCCCCOC(=O)c1ccc(O)c(NC(C)=O)c1,–,> 200 µg/mL,–,–
